{"source": "ChEMBL document CHEMBL3826901", "about": "“Design, synthesis, and mode of action studies of a mitomycin tetramer inducing double activations with a single probe” (Bioorg Med Chem, 2016)", "key": {"[1]": {"assay": "Prodrug activation in Tris HCl methanolic solution at pH 7.4 using 5 equiv of Et3P by UV-visible spectrophotometry", "settings": "buffer"}, "[2]": {"system": "Escherichia coli", "assay": "Induction of interstrand cross-linking in EcoR1-linearized Escherichia coli pBR322 plasmid DNA at 0.20 mM after 2 hrs using 5 equiv of Et3P by ethidium bromide staining based alkaline agarose gel electrophoresis", "method_in_brief": "(§1)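 EcoRI-linearized pBR322 DNA in aqueous Tris-HCl pH 7.4 was N2-deaerated for 15 min. Mitomycin (from 5 mM DMSO stock) and Et3P (5 equiv) were added, then incubated 2 h at room temperature. Purified DNA was run on a denaturing alkaline agarose gel (40 mM NaOH, 1 mM EDTA) with a HindIII-digested λ marker. The gel was neutralized and ethidium bromide-stained, and the cross-linked band quantified.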"}, "[3]": {"system": "Escherichia coli", "assay": "Induction of interstrand cross-linking in EcoR1-linearized Escherichia coli pBR322 plasmid DNA at 0.10 mM after 2 hrs using 5 equiv of Et3P by ethidium bromide staining based alkaline agarose gel electrophoresis", "method_in_brief": "as §1"}, "[4]": {"assay": "Prodrug activation in Tris HCl methanolic solution at 0.030 mM at pH 7.4 using 10 equiv of Et3P by UV-visible spectrophotometry", "settings": "buffer, pH 7.4, 30 µM", "method_in_brief": "(§2)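 Mitomycin (from 1.0 mM methanolic stock) was in 0.1 M Tris-HCl methanolic buffer, 'pH' 7.4, at 25 °C. Nucleophile was added from methanolic stock (final 0.06–1.5 mM). UV-vis scans (200–500 nm) ran beyond two half-lives. Pseudo-first-order kobs and t1/2 were derived from 370 nm absorbance. Final 'pH' was within ±0.1 units. Runs were in duplicate and averaged.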"}, "[5]": {"assay": "Prodrug activation in Tris HCl methanolic solution at 0.03 mM at pH 7.4 using 5 equiv of Et3P by UV-visible spectrophotometry", "settings": "buffer, pH 7.4, 30 µM", "method_in_brief": "as §2"}, "[6]": {"assay": "Prodrug activation in Tris HCl methanolic solution at 0.015 mM at pH 7.4 using 50 equiv of Et3P by UV-visible spectrophotometry", "settings": "buffer, pH 7.4, 15 µM", "method_in_brief": "as §2"}, "[7]": {"assay": "Prodrug activation in Tris HCl methanolic solution assessed as half-life at 0.015 mM at pH 7.4 using 20 equiv of GSH by UV-visible spectrophotometry", "settings": "pH 7.4, 15 µM", "method_in_brief": "as §2"}, "[8]": {"assay": "Prodrug activation in Tris HCl methanolic solution at 0.015 mM at pH 7.4 using 5 equiv of Et3P by UV-visible spectrophotometry", "settings": "buffer, pH 7.4, 15 µM", "method_in_brief": "as §2"}, "[9]": {"assay": "Prodrug activation in Tris HCl methanolic solution at 0.015 mM at pH 7.4 using 20 equiv of L-DTT by UV-visible spectrophotometry", "settings": "buffer, pH 7.4, 15 µM", "method_in_brief": "as §2"}, "[10]": {"assay": "Prodrug activation in Tris HCl methanolic solution at 0.015 mM at pH 7.4 using 10 equiv of L-DTT by UV-visible spectrophotometry", "settings": "buffer, pH 7.4, 15 µM", "method_in_brief": "as §2"}, "[11]": {"assay": "Prodrug activation in Tris HCl methanolic solution at 0.015 mM at pH 7.4 using 10 equiv of Et3P by UV-visible spectrophotometry", "settings": "buffer, pH 7.4, 15 µM", "method_in_brief": "as §2"}, "[12]": {"assay": "Prodrug activation in Tris HCl methanolic solution at 0.015 mM at pH 7.4 using 20 equiv of GSH by UV-visible spectrophotometry", "settings": "buffer, pH 7.4, 15 µM", "method_in_brief": "as §2"}, "[13]": {"assay": "Prodrug activation in Tris HCl methanolic solution assessed as half-life at 0.015 mM at pH 7.4 using 10 equiv of Et3P by UV-visible spectrophotometry", "settings": "buffer, pH 7.4, 15 µM", "method_in_brief": "as §2"}, "[14]": {"assay": "Prodrug activation in Tris HCl methanolic solution assessed as half-life at 0.015 mM at pH 7.4 using 20 equiv of Et3P by UV-visible spectrophotometry", "settings": "buffer, pH 7.4, 15 µM", "method_in_brief": "as §2"}, "[15]": {"assay": "Prodrug activation in Tris HCl methanolic solution assessed as half-life at 0.015 mM at pH 7.4 using 20 equiv of L-DTT by UV-visible spectrophotometry", "settings": "buffer, pH 7.4, 15 µM", "method_in_brief": "as §2"}, "[16]": {"system": "Escherichia coli", "assay": "Induction of interstrand cross-linking in EcoR1-linearized Escherichia coli pBR322 plasmid DNA at 0.050 mM after 2 hrs using 5 equiv of Et3P by ethidium bromide staining based alkaline agarose gel electrophoresis", "method_in_brief": "as §1"}, "[17]": {"assay": "Prodrug activation in Tris HCl methanolic solution assessed as half-life at 0.015 mM at pH 7.4 using 50 equiv of Et3P by UV-visible spectrophotometry", "settings": "buffer, pH 7.4, 15 µM", "method_in_brief": "as §2"}, "[18]": {"assay": "Prodrug activation in Tris HCl methanolic solution assessed as half-life at 0.015 mM at pH 7.4 using 5 equiv of Et3P by UV-visible spectrophotometry", "settings": "buffer, pH 7.4, 15 µM", "method_in_brief": "as §2"}, "[19]": {"assay": "Prodrug activation in Tris HCl methanolic solution assessed as half-life at 0.015 mM at pH 7.4 using 10 equiv of L-DTT by UV-visible spectrophotometry", "settings": "buffer, pH 7.4, 15 µM", "method_in_brief": "as §2"}, "[20]": {"assay": "Prodrug activation in Tris HCl methanolic solution at 0.015 mM at pH 7.4 using 20 equiv of Et3P by UV-visible spectrophotometry", "settings": "buffer, pH 7.4, 15 µM", "method_in_brief": "as §2"}, "[21]": {"system": "Escherichia coli", "assay": "Induction of interstrand cross-linking in EcoR1-linearized Escherichia coli pBR322 plasmid DNA at 0.025 mM after 2 hrs using 5 equiv of Et3P by ethidium bromide staining based alkaline agarose gel electrophoresis", "method_in_brief": "as §1"}}, "data": [{"smiles": "CO[C@@]12[C@H](COC(N)=O)C3=C(C(=O)C(C)=C(N)C3=O)N1C[C@@H]1N[C@@H]12", "note": "[MITOMYCIN]", "values": [{"measurement": "Drug metabolism", "setting": "[1]", "result": "metabolite_notdetected"}, {"measurement": "Activity", "setting": "[2]", "result": 2, "unit": "%"}]}, {"smiles": "CO[C@@]12[C@H](COC(N)=O)C3=C(C(=O)C(C)=C(NCC4CCC(CNC5=C(C)C(=O)C6=C(C5=O)[C@@H](COC(N)=O)[C@@]5(OC)[C@H]7N[C@H]7CN65)SS4)C3=O)N1C[C@@H]1N[C@@H]12", "note": "(some centres undefined)", "values": [{"measurement": "Activity", "setting": "[3]", "result": 40.5, "unit": "%"}, {"measurement": "K", "setting": "[4]", "result": 1.35, "unit": "day⁻¹"}]}, {"smiles": "CO[C@@]12[C@H](COC(N)=O)C3=C(C(=O)C(C)=C(NCC(O)CNC4=C(C)C(=O)C5=C(C4=O)[C@@H](COC(N)=O)[C@@]4(OC)[C@H]6N[C@H]6CN54)C3=O)N1C[C@@H]1N[C@@H]12", "note": "(some centres undefined)", "values": [{"measurement": "Drug metabolism", "setting": "[5]", "result": "metabolite_notdetected"}, {"measurement": "Activity", "setting": "[3]", "result": 5, "unit": "%"}]}, {"smiles": "CO[C@@]12[C@H](COC(N)=O)C3=C(C(=O)C(C)=C(NCC(CNC4=C(C)C(=O)C5=C(C4=O)[C@@H](COC(N)=O)[C@@]4(OC)[C@H]6N[C@H]6CN54)SSC(CNC4=C(C)C(=O)C5=C(C4=O)[C@@H](COC(N)=O)[C@@]4(OC)[C@H]6N[C@H]6CN54)CNC4=C(C)C(=O)C5=C(C4=O)[C@@H](COC(N)=O)[C@@]4(OC)[C@H]6N[C@H]6CN54)C3=O)N1C[C@@H]1N[C@@H]12", "note": "(some centres undefined)", "values": [{"measurement": "K", "setting": "[6]", "result": 6.9, "unit": "day⁻¹"}, {"measurement": "t1/2", "setting": "[7]", "result": 16.6, "unit": "h"}, {"measurement": "K", "setting": "[8]", "result": 0.72, "unit": "day⁻¹"}, {"measurement": "Activity", "setting": "[2]", "result": 68, "unit": "%"}, {"measurement": "K", "setting": "[9]", "result": 1.3, "unit": "day⁻¹"}, {"measurement": "K", "setting": "[10]", "result": 0.69, "unit": "day⁻¹"}, {"measurement": "K", "setting": "[11]", "result": 1.3, "unit": "day⁻¹"}, {"measurement": "K", "setting": "[12]", "result": 1, "unit": "day⁻¹"}, {"measurement": "t1/2", "setting": "[13]", "result": 12.7, "unit": "h"}, {"measurement": "t1/2", "setting": "[14]", "result": 5.76, "unit": "h"}, {"measurement": "Activity", "setting": "[3]", "result": 51, "unit": "%"}, {"measurement": "t1/2", "setting": "[15]", "result": 12.7, "unit": "h"}, {"measurement": "Activity", "setting": "[16]", "result": 41, "unit": "%"}, {"measurement": "t1/2", "setting": "[17]", "result": 2.4, "unit": "h"}, {"measurement": "t1/2", "setting": "[18]", "result": 23, "unit": "h"}, {"measurement": "t1/2", "setting": "[19]", "result": 24, "unit": "h"}, {"measurement": "K", "setting": "[20]", "result": 2.9, "unit": "day⁻¹"}, {"measurement": "Activity", "setting": "[21]", "result": 17, "unit": "%"}]}]}
